Measured values reported in ChEMBL document CHEMBL4184113, “Synthesis and PGE2 inhibitory activity of novel diarylheptanoids” (Bioorg Med Chem Lett, 2018).
The source made the active and inactive calls. The calls are words filed in the database; no cut-off is given here.

Tests used:
Homo sapiens = species on record: Homo sapiens; test: Inhibition of TNFalpha-induced NFkappaB activation (unknown origin) expressed in mouse 3T3L1 cells at 10 ng/µl by luciferase reporter gene assay
[1] = molecular target: T1, Prostaglandin E synthase (Mus musculus) (UniProt Q9JM51); test: Inhibition of mPGES1 in mouse 3T3L1 cells assessed as reduction in PGE2 production at 1 to 10 ng/ml after 1 hr by ELISA; type: cell-based
T1 sequence (whole entry): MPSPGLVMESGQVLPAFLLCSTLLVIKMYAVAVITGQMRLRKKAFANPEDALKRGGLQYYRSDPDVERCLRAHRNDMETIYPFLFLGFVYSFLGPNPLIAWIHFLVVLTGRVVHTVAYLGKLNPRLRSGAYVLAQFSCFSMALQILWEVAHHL
Method in brief: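 3T3 cells were treated with compound at 1 and 10 ng/ml. Culture media were collected and secreted PGE2 was measured by ELISA.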

3T3-L1 = test: Cytotoxicity against mouse 3T3L1 cells assessed as reduction in cell viability at 10 ng/ml after 6 hrs by alamar blue assay; type: cell-based; conditions: 3t3-l1, 6 h
[2] = molecular target: T1, Prostaglandin E synthase (Mus musculus); test: (§1) Inhibition of mPGES1 in mouse 3T3L1 cells assessed as reduction in PGE2 production after 1 hr by ELISA; type: cell-based
Method in brief: (§2)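 3T3 cells were treated at four doses and secreted PGE2 was measured by ELISA. IC50 was obtained by four-parameter logistic fit.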

Prostaglandin E synthase = molecular target: T2, Prostaglandin E synthase (Mus musculus, UniProt Q9JM51); test: as §1; type: cell-based
T2 sequence (Q9JM51 whole entry): T1 sequence (whole entry)
Method in brief: as §2

[3] = molecular target: T1, Prostaglandin E synthase (Mus musculus); test: Inhibition of mPGES1 in mouse 3T3L1 cells assessed as reduction in PGE2 production at 10 ng/ml after 1 hr by ELISA relative to control; values are per cent of control

Compound | inhibition (Homo sapiens) | Activity (3T3-L1) | inhibition [2] | IC50 (Prostaglandin E synthase) [µM] | further results
COc1ccc(C/C=C/CCCCc2ccccc2O)cc1OC | inactive |  |  |  | 
COc1ccc(C/C=C/CCCCc2ccccc2O)cc1 | inactive |  |  |  | inhibition [1]: Active
COc1ccc(CCCCCCCc2ccc(O)cc2)cc1 | inactive |  |  |  | 
COc1ccc(CCCCCCCc2ccccc2O)cc1 |  |  |  |  | inhibition [1]: inactive
COc1cc(/C=C/C(=O)CC(=O)/C=C/c2ccc(O)c(OC)c2)ccc1O | Active |  |  |  | 
COc1ccc(C/C=C/CCCCc2ccc(O)cc2)cc1 |  |  |  |  | inhibition [1]: inactive
COc1ccc(C/C=C/Cc2ccc(OC)cc2)cc1 |  | Non-Toxic | Dose-dependent effect | 12 | 
COc1ccc(C/C=C/CCCCc2ccc(O)cc2)cc1OC |  | Non-Toxic | Dose-dependent effect | 1.7 | 
COc1ccc(CCCCCCCc2ccc(O)cc2)cc1OC |  | Non-Toxic | Dose-dependent effect | 29 | residual activity [3]: 33%
COc1ccc(CCCCc2ccc(OC)cc2)cc1 | inactive |  | Dose-dependent effect |  | 
COc1ccc(CCCCCCCc2ccccc2O)cc1OC | inactive | Non-Toxic | Dose-dependent effect | 17 | 
